In ChEMBL document CHEMBL1781968, “δ-Carbolines and their ring-opened analogs: synthesis and evaluation against fungal and bacterial opportunistic pathogens” (Eur J Med Chem, 2011):
≈ marks a conversion by molar mass, not a printed value.

How the values were obtained:
[1] = tested on: Aspergillus fumigatus; test: Antifungal activity against Aspergillus fumigatus ATCC 204305 by NCCLS method; format: functional, organism-based
Summary of the method: (§1)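 Modified NCCLS microdilution for fungi. Samples in DMSO serially diluted with 0.9% saline, in duplicate, final concentrations from 20 μg/mL down. Inocula matched to 0.5 McFarland (630 nm) and diluted in Sabouraud dextrose broth. Growth, solvent and medium controls included. OD 530 nm read before and after incubation. IC50 from percent growth curve. MIC is no detectable growth. MFC is lowest concentration killing the organism.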

[2] = tested on: Escherichia coli; test: Antibacterial activity against Escherichia coli by NCCLS method; format: functional, organism-based
Summary of the method: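 Modified NCCLS broth microdilution. DMSO-dissolved samples serially diluted in 0.9% saline, tested in duplicate, final concentrations starting at 20 μg/mL. Inoculum set to 0.5 McFarland (absorbance 630 nm) and diluted in cation-adjusted Mueller–Hinton broth. Growth, solvent and medium controls on each plate. Read at 530 nm before and after incubation. IC50 from percent growth versus concentration. MIC is lowest concentration with no detectable growth.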

[3] = Cytotoxicity against african green monkey Vero cell after 48 hrs by neutral red uptake assay; format: cell-based; conditions: chlorocebus sabaeus, Vero cells; read-out: TC50
Summary of the method: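 VERO kidney fibroblasts seeded at 25,000 cells/well and incubated 24 h. Compounds added, highest concentration 10 μg/mL, then 48 h further incubation. Viable cells measured by neutral red assay. IC50 taken from growth-inhibition dose curves. Doxorubicin as positive control, DMSO as vehicle control.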

[4] = tested on: Staphylococcus aureus; test: Antibacterial activity against methicillin-resistant Staphylococcus aureus ATCC 33591 by NCCLS method; format: functional, organism-based
Summary of the method: (§2)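 Broth microdilution (modified NCCLS). Samples in DMSO serially diluted in 0.9% saline, tested in duplicate, highest final concentration 20 μg/mL. Inoculum matched to 0.5 McFarland standard by absorbance at 630 nm, then diluted in cation-adjusted Mueller–Hinton broth. Growth, solvent and medium controls on each plate. Absorbance at 530 nm read before and after incubation. IC50 taken from percent growth versus concentration plot; MIC is lowest concentration with no detectable growth; MBC is lowest concentration killing the organism.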

[5] = tested on: Mycobacterium intracellulare; test: Antibacterial activity against Mycobacterium intracellular ATCC 23068 by alamar blue method; format: functional, organism-based
Summary of the method: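 Modified Alamar blue method (Franzblau). Samples in DMSO serially diluted in 0.9% saline, in duplicate, final concentrations starting at 20 μg/mL. Inoculum adjusted to 0.5 McFarland, then diluted in Middlebrook 7H9 with OADC enrichment plus 5% Alamar blue. Fluorescence read (ex 544/em 590 nm) before and after incubation. IC50 from percent growth versus concentration. MIC is no detectable growth.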

[6] = tested on: Staphylococcus aureus; test: Antibacterial activity against Staphylococcus aureus ATCC 29213 by NCCLS method; format: functional, organism-based; summary of the method: as §2
[7] = tested on: Candida albicans; test: Antifungal activity against Candida albicans ATCC 90028 by NCCLS method; format: functional, organism-based; summary of the method: as §1
[8] = tested on: Cryptococcus neoformans; test: Antifungal activity against Cryptococcus neoformans ATCC 90113 by NCCLS method; format: functional, organism-based; summary of the method: as §1

In the case of Cc1ccc(N(CCCCCC2CCCCC2)c2ccc[n+](C)c2)cc1.[I-], the MFC [1] is reported as 5 µg/mL, the MIC [1] is reported as 5 µg/mL and the IC50 [2] is reported as 4.5 µg/mL. The MBC [2] was greater than 20 µg/mL, the MIC [2] was 20 µg/mL and the CC50 at 48 h [3] was greater than 10 µg/mL. For the same compound, the IC50 [4] was 1 µg/mL, the MBC [4] was 2.5 µg/mL and the MIC [4] was 2.5 µg/mL. For the same compound, the IC50 [5] was 1.5 µg/mL, the MBC [5] was 2.5 µg/mL and the MIC [5] was 2.5 µg/mL.
Work on Cc1ccccc1N(CCCCCC1CCCCC1)c1ccc[n+](C)c1.[I-] yielded an IC50 [2] of 9.4 µg/mL, an MBC [2] greater than 20 µg/mL and an MIC [2] greater than 20 µg/mL. The IC50 [6] was 0.3 µg/mL, the MBC [6] was 10 µg/mL and the MIC [6] was 0.6 µg/mL. For the same compound, the IC50 [4] was 1 µg/mL, the MBC [4] was 10 µg/mL and the MIC [4] was 2.5 µg/mL. The IC50 [5] was 1.6 µg/mL, the MBC [5] was 2.5 µg/mL and the MIC [5] was 2.5 µg/mL.
Work on Cc1cccc(N(CCCCCC2CCCCC2)c2ccc[n+](C)c2)c1.[I-] yielded an IC50 [2] of 7.7 µg/mL, an MBC [2] greater than 20 µg/mL and an MIC [2] greater than 20 µg/mL. It also gave an IC50 [6] of 0.7 µg/mL, an MBC [6] of 5 µg/mL and an MIC [6] of 1.3 µg/mL. It also gave an IC50 [4] of 1.2 µg/mL, an MBC [4] of 5 µg/mL and an MIC [4] of 2.5 µg/mL. The IC50 [5] was 1.1 µg/mL, the MBC [5] was 5 µg/mL and the MIC [5] was 1.3 µg/mL.
Compound C[n+]1cccc(N(CCCCCC2CCCCC2)c2ccc(Cl)cc2)c1.[I-] has an MFC [1] greater than 20 µg/mL, an MIC [1] of 1.6 µg/mL and an MFC [7] greater than 20 µg/mL. For the same compound, the CC50 at 48 h [3] was greater than 10 µg/mL, the IC50 [6] was 1.5 µg/mL and the MIC [6] was 3.1 µg/mL. It also gave an IC50 [5] of 1 µg/mL and an MIC [5] of 1.6 µg/mL.
Work on C[n+]1cccc(N(CCCCCC2CCCCC2)c2ccc(C(F)(F)F)cc2)c1.[I-] yielded an MFC [1] of 5 µg/mL, an MIC [1] of 2.5 µg/mL and an IC50 [2] of 3.5 µg/mL. The MBC [2] was 20 µg/mL, the MIC [2] was 20 µg/mL and the CC50 at 48 h [3] was greater than 10 µg/mL. For the same compound, the IC50 [4] was 0.9 µg/mL, the MBC [4] was 2.5 µg/mL and the MIC [4] was 2.5 µg/mL. For the same compound, the IC50 [5] was 1 µg/mL, the MBC [5] was 1.3 µg/mL and the MIC [5] was 1.3 µg/mL.
C[n+]1cccc(N(CCCCCC2CCCCC2)c2cccc(Cl)c2)c1.[I-] showed an IC50 [1] of 12 µg/mL, an MFC [1] of 20 µg/mL and an MIC [1] of 20 µg/mL. It also gave an IC50 [2] of 6.5 µg/mL, an MBC [2] greater than 20 µg/mL and an MIC [2] greater than 20 µg/mL. It also gave an IC50 [8] of 0.72 µg/mL, a CC50 at 48 h [3] greater than 10 µg/mL and an IC50 [6] of 0.34 µg/mL. It also gave an MBC [6] of 5 µg/mL, an MIC [6] of 0.63 µg/mL and an IC50 [4] of 1.3 µg/mL. The MBC [4] was 5 µg/mL, the MIC [4] was 2.5 µg/mL and the IC50 [5] was 2.1 µg/mL. The MBC [5] was 5 µg/mL and the MIC [5] was 2.5 µg/mL.
Compound O=C(O)c1cn(C2CC2)c2cc(N3CCNCC3)c(F)cc2c1=O [CIPROFLOXACIN] has an IC50 [2] of 0.005 µg/mL (≈ 0.0151 µM), an MBC [2] of 0.6 µg/mL (≈ 1.81 µM) and an MIC [2] of 0.3 µg/mL (≈ 0.905 µM). The MBC [6] was 0.5 µg/mL (≈ 1.51 µM), the MIC [6] was 0.3 µg/mL (≈ 0.905 µM) and the MBC [4] was 0.5 µg/mL (≈ 1.51 µM). It also gave an MIC [4] of 0.3 µg/mL (≈ 0.905 µM), an MBC [5] greater than 20 µg/mL and an MIC [5] of 0.5 µg/mL (≈ 1.51 µM).
For COc1ccccc1N(CCCCCC1CCCCC1)c1ccc[n+](C)c1.[I-], the IC50 [2] was 14 µg/mL, the MBC [2] was greater than 20 µg/mL and the MIC [2] was greater than 20 µg/mL. For the same compound, the IC50 [6] was 0.4 µg/mL, the MBC [6] was 20 µg/mL and the MIC [6] was 0.6 µg/mL. For the same compound, the IC50 [4] was 1.2 µg/mL, the MBC [4] was 20 µg/mL and the MIC [4] was 5 µg/mL. For the same compound, the IC50 [5] was 1.9 µg/mL, the MBC [5] was 2.5 µg/mL and the MIC [5] was 2.5 µg/mL.
C[n+]1cccc(N(CCCCCC2CCCCC2)c2ccccc2C(F)(F)F)c1.[I-] gave an IC50 [2] of 9.1 µg/mL, an MBC [2] greater than 20 µg/mL and an MIC [2] greater than 20 µg/mL. It also gave an IC50 [6] of 0.3 µg/mL, an MBC [6] of 10 µg/mL and an MIC [6] of 0.3 µg/mL. It also gave an IC50 [4] of 0.6 µg/mL, an MBC [4] of 5 µg/mL and an MIC [4] of 1.3 µg/mL. The IC50 [5] was 1.2 µg/mL, the MBC [5] was 2.5 µg/mL and the MIC [5] was 3.5 µg/mL.
Work on C[C@@H]1[C@H](O)[C@@H](C)/C=C/C=C/C=C/C=C/C=C/C=C/C=C/[C@H](O[C@@H]2O[C@H](C)[C@@H](O)[C@H](N)[C@@H]2O)C[C@@H]2O[C@](O)(C[C@@H](O)C[C@@H](O)[C@H](O)CC[C@@H](O)C[C@@H](O)CC(=O)O[C@H]1C)C[C@H](O)[C@H]2C(=O)O [AMPHOTERICIN B] yielded an MFC [1] of 5 µg/mL (≈ 5.41 µM), an MIC [1] of 1.3 µg/mL (≈ 1.41 µM) and an MFC [8] of 0.63 µg/mL (≈ 0.682 µM). It also gave an MIC [8] of 0.63 µg/mL (≈ 0.682 µM).
